This note sets out measurements from ChEMBL document CHEMBL1149055, “Spiroquinazoline, a novel substance P inhibitor with a new carbon skeleton, isolated from Aspergillus flavipes” (J Nat Prod, 1994).

Active and inactive are the calls of the source. The rule behind the calls is not given here.

In one assay the target is T1, Substance-P receptor (Homo sapiens, UniProt P25103). In words: Displacement of [3H]substance P from NK1 receptor in human astrocytoma cells. It counts as cell-based. The method, boiled down: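 Whole human astrocytoma cells; inhibition of [³H]-SP binding reported as a Ki in μM.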
T1 sequence (P25103 whole entry): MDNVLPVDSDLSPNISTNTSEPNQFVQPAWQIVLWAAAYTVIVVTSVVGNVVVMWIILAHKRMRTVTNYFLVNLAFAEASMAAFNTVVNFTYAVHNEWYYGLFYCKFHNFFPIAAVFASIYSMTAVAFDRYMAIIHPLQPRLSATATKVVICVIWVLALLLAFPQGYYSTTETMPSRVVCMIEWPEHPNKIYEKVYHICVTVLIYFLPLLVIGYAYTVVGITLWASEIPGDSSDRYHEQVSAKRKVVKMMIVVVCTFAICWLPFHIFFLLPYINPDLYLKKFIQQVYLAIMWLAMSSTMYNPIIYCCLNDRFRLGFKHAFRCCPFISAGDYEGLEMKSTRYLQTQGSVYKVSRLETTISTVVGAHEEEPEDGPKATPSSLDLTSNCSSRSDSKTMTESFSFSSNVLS
`C=CC(C)(C)[C@@]12C[C@H]3C(=O)Nc4ccccc4C(=O)N3[C@@H]1N(C(C)=O)c1ccccc12` [ACYL ASZONALENIN] returned a Ki of 170 µM. Compound `C[C@@]12NC(=O)[C@@H](C[C@@]13c1ccccc1N1C(=O)CN[C@@H]13)n1c2nc2ccccc2c1=O` [SPIROQUINAZOLINE] came in with a Ki of 95 µM.

The target of another assay is T1, Substance-P receptor. In words: Displacement of [3H]substance P from NK1 receptor in human astrocytoma cells at 200 uM. It counts as cell-based. For orientation: Loss of bound radioactivity is the signal in a displacement assay; it reports binding, not function.
As to `O=C1N[C@@H](Cc2ccc(O)cc2)C(=O)N2CCC[C@H]12`, the outcome was inactive. Consider `O=C1N[C@@H](Cc2ccccc2)C(=O)N2CCC[C@H]12`, for which the result was inactive. Consider `CC(C)C[C@@H]1NC(=O)[C@@H]2CCCN2C1=O`, for which the result was inactive. For `O=C1N[C@@H](Cc2ccc(O)cc2)C(=O)N2CCC[C@@H]12`, the outcome was inactive. For `C[C@H]1N[C@H]2N(C1=O)c1ccccc1[C@@]21C[C@@H]2C(=O)N[C@](C)(O1)c1nc3ccccc3c(=O)n12`, the outcome was inactive. `O=C1N[C@@H](Cc2c[nH]c3ccccc23)C(=O)Nc2ccccc21`: the outcome was inactive. Still for that read-out and setting: then `CC(C)[C@@H]1NC(=O)[C@@H]2CCCN2C1=O`, with “inactive”; and `O=C(N[C@H](CO)Cc1ccccc1)c1ccccc1`, with “inactive”; and `O=C1N[C@@H](Cc2ccccc2)C(=O)N2CCC[C@@H]12`, with “inactive”. On to `CC(C)[C@@H]1NC(=O)[C@H]2CCCN2C1=O`, for which the result was inactive.

In general, Ki refers to a dissociation constant, usually derived from enzyme kinetics or from competition with a known ligand. Higher therefore signals a looser hold on the target.
